Source: ChEMBL document CHEMBL1157072 (Bioorg Med Chem, 2010)
≈ marks a conversion by molar mass, not a printed value.

Key:
Staphylococcus aureus [1] = test: Antibacterial activity against Staphylococcus aureus NCTC 8325 after 16 to 20 hrs by broth microdilution method; type: functional
In short: (§1)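 Broth microdilution in cation-adjusted Mueller Hinton broth. Compounds were serially diluted twofold in DMSO at 50-fold final strength (2% DMSO final). The inoculum was 1 × 10^4 cells per well. Plates were incubated at 37 °C for 16–20 h, and growth was read as absorbance at 600 nm.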

Staphylococcus aureus [2] = test: Antibacterial activity against Staphylococcus aureus NCTC 8325 after 16 to 20 hrs by broth microdilution method in presence of efflux pump inhibitor reserpine; type: functional
In short: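 Broth microdilution in cation-adjusted MHB with reserpine at 20 µg/ml final in the medium as efflux inhibitor. Twofold DMSO dilutions were made (2% DMSO final) with 1 × 10^4 cells per well. Incubation was 37 °C for 16–20 h, with growth read at 600 nm.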

Staphylococcus aureus [3] = test: Antibacterial activity against Staphylococcus aureus NCTC 8325 harboring genetic deletion of mepRA gene and carrying expression vector pG154 with mepA gene after 16 to 20 hrs by broth microdilution method; type: functional; in short: as §1
Staphylococcus aureus [4] = test: microbe, parasite or virus in culture; details: isolate d20A1
Staphylococcus aureus [5] = test: Antibacterial activity against Staphylococcus aureus NCTC 8325 harboring genetic deletion of mepRA gene and carrying expression vector pG154 after 16 to 20 hrs by broth microdilution method in presence of anhydrous tetracycline; type: functional
In short: (§2)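 Broth microdilution in cation-adjusted MHB containing anhydrous tetracycline at 100 ng/ml final to induce the pG154 expression vector. Twofold DMSO compound dilutions were used (2% DMSO final) with 1 × 10^4 cells per well. Incubation was 37 °C for 16–20 h, and absorbance was read at 600 nm.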

Staphylococcus aureus [6] = test: Antibacterial activity against Staphylococcus aureus NCTC 8325 carrying expression vector pG154 after 16 to 20 hrs by broth microdilution method in presence of anhydrous tetracycline; type: functional; in short: as §2
Staphylococcus aureus [7] = test: Antibacterial activity against Staphylococcus aureus NCTC 8325 harboring genetic deletion of mepRA gene and carrying expression vector pG154 after 16 to 20 hrs by broth microdilution method; type: functional; in short: as §1
Staphylococcus aureus [8] = test: Antibacterial activity against Staphylococcus aureus NCTC 8325 carrying expression vector pG154 with mepA gene after 16 to 20 hrs by broth microdilution method in presence of anhydrous tetracycline; type: functional; in short: as §2
Staphylococcus aureus [9] = test: Antibacterial activity against Staphylococcus aureus NCTC 8325 carrying expression vector pG154 with mepA gene after 16 to 20 hrs by broth microdilution method; type: functional; in short: as §1
Staphylococcus aureus [10] = test: Antibacterial activity against Staphylococcus aureus NCTC 8325 harboring genetic deletion of mepRA gene after 16 to 20 hrs by broth microdilution method; type: functional; in short: as §1
Staphylococcus aureus [11] = test: Antibacterial activity against Staphylococcus aureus NCTC 8325 harboring genetic deletion of mepRA gene and carrying expression vector pG154 with mepA gene after 16 to 20 hrs by broth microdilution method in presence of anhydrous tetracycline; type: functional; in short: as §2
Staphylococcus aureus [12] = test: Antibacterial activity against Staphylococcus aureus NCTC 8325 carrying expression vector pG154 after 16 to 20 hrs by broth microdilution method; type: functional; in short: as §1
Staphylococcus aureus [13] = test: Antibacterial activity against Staphylococcus aureus NCTC 8325 harboring genetic deletion of mepR gene after 16 to 20 hrs by broth microdilution method; type: functional; in short: as §1
[14] = Selectivity ratio of MIC for MBX-1090-resistant Staphylococcus aureus isolate d20A1 to MIC for Staphylococcus aureus NCTC 8325; type: functional
In short: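 Ratio of resistant-mutant MIC to NCTC 8325 MIC. Both MICs came from broth microdilution in cation-adjusted MHB with 2% DMSO final and 1 × 10^4 cells per well, incubated at 37 °C for 16–20 h and read at 600 nm.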

[15] = Dissociation constant, pKa of the compound; type: physicochemical

GENTAMICIN
MIC (Staphylococcus aureus [1]): 0.25 µg/mL

c1cc2cc(-c3ccc4cc(-c5ccc6oc(C7=NCCN7)cc6c5)[nH]c4c3)[nH]c2cc1C1=NCCN1
MIC (Staphylococcus aureus [2]): 0.25 µg/mL
MIC (Staphylococcus aureus [3]): 0.5 µg/mL (≈ 1.03 µM)
MIC (Staphylococcus aureus [4]): 1 µg/mL (≈ 2.06 µM)
MIC (Staphylococcus aureus [5]): 0.5 µg/mL
MIC (Staphylococcus aureus [6]): 1 µg/mL
MIC (Staphylococcus aureus [7]): 1 µg/mL (≈ 2.06 µM)
MIC (Staphylococcus aureus [8]): 0.25 µg/mL
MIC (Staphylococcus aureus [9]): 1 µg/mL (≈ 2.06 µM)
MIC (Staphylococcus aureus [10]): 1 µg/mL (≈ 2.06 µM)
MIC (Staphylococcus aureus [11]): 0.5 µg/mL
MIC (Staphylococcus aureus [1]): 0.5 µg/mL (≈ 1.03 µM)
MIC (Staphylococcus aureus [12]): 1 µg/mL (≈ 2.06 µM)
MIC (Staphylococcus aureus [13]): 0.5 µg/mL (≈ 1.03 µM)

Cc1onc(-c2ccccc2)c1C(=O)N[C@@H]1C(=O)N2[C@@H]1SC(C)(C)[C@@H]2C(=O)O [OXACILLIN]
MIC (Staphylococcus aureus [4]): 0.125 µg/mL (≈ 0.311 µM)
MIC (Staphylococcus aureus [1]): 0.125 µg/mL (≈ 0.311 µM)

CC[C@H]1OC(=O)[C@H](C)[C@@H](O[C@H]2C[C@@](C)(OC)[C@@H](O)[C@H](C)O2)[C@H](C)[C@@H](O[C@@H]2O[C@H](C)C[C@H](N(C)C)[C@H]2O)[C@](C)(O)C[C@@H](C)C(=O)[C@H](C)[C@@H](O)[C@]1(C)O [ERYTHROMYCIN]
MIC (Staphylococcus aureus [4]): 0.5 µg/mL (≈ 0.681 µM)
MIC (Staphylococcus aureus [1]): 1 µg/mL (≈ 1.36 µM)

CN[C@@H]1[C@H](O[C@H]2[C@H](O[C@H]3[C@H](O)[C@@H](O)[C@H](N=C(N)N)[C@@H](O)[C@@H]3N=C(N)N)O[C@@H](C)[C@]2(O)C=O)O[C@@H](CO)[C@H](O)[C@H]1O [STREPTOMYCIN]
MIC (Staphylococcus aureus [4]): 128 µg/mL (≈ 220 µM)
Selectivity ratio [14]: 4
MIC (Staphylococcus aureus [1]): 32 µg/mL (≈ 55 µM)

CC1(C)S[C@@H]2[C@H](NC(=O)[C@H](N)c3ccccc3)C(=O)N2[C@H]1C(=O)O [AMPICILLIN]
MIC (Staphylococcus aureus [4]): 0.0625 µg/mL (≈ 0.179 µM)
MIC (Staphylococcus aureus [1]): 0.0625 µg/mL (≈ 0.179 µM)

CC1(C)S[C@@H]2[C@H](NC(=O)C(C(=O)O)c3ccccc3)C(=O)N2[C@H]1C(=O)O (some centres not stated) [CARBENICILLIN]
MIC (Staphylococcus aureus [4]): 0.0625 µg/mL (≈ 0.165 µM)
MIC (Staphylococcus aureus [1]): 0.0625 µg/mL (≈ 0.165 µM)

N=C(N)c1ccc(-c2cc3ccc(C(=N)N)cc3[nH]2)cc1 [DAPI]
pKa [15]: 11.6

COc1cc(Cc2cnc(N)nc2N)cc(OC)c1OC [TRIMETHOPRIM]
MIC (Staphylococcus aureus [4]): 3.12 µg/mL (≈ 10.8 µM)
MIC (Staphylococcus aureus [1]): 3.12 µg/mL (≈ 10.8 µM)

CN(C)[C@@H]1C(O)=C(C(N)=O)C(=O)[C@@]2(O)C(O)=C3C(=O)c4c(O)cccc4[C@@](C)(O)[C@H]3C[C@@H]12 [TETRACYCLINE]
MIC (Staphylococcus aureus [4]): 0.5 µg/mL (≈ 1.13 µM)
MIC (Staphylococcus aureus [1]): 0.5 µg/mL (≈ 1.13 µM)

CN[C@@H]1[C@H](O)[C@H](NC)[C@H]2O[C@@]3(O)C(=O)C[C@@H](C)O[C@H]3O[C@@H]2[C@H]1O [SPECTINOMYCIN]
MIC (Staphylococcus aureus [4]): 128 µg/mL (≈ 385 µM)
MIC (Staphylococcus aureus [1]): 128 µg/mL (≈ 385 µM)
